# Experimental data reported in ChEMBL document CHEMBL1126078, “Benzodiazepine receptor affinity and interaction of some N-(indol-3-ylglyoxylyl)amine derivatives” (J Med Chem, 1992).
# pKi: −log10 of the molar value. The source made the active and inactive calls. No cut-off for these calls is given here.
# Experiments:
# [1] = target: GABA-A receptor; anion channel; assay: (§1) In vitro inhibition of [3H]flunitrazepam binding to GABA-A benzodiazepine receptor of bovine cerebral cortical membranes at 10 uM; set-up: species or system Bos taurus
# Summary of the method: (§2)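 Bovine cortex membranes (sucrose homogenate, 50 000g pellet, frozen and washed to remove endogenous GABA) in 50 mM Tris-HCl pH 7.4; 0.4 mg protein incubated 90 min at 0 °C with 0.2 nM [3H]flunitrazepam, filtered, counted. Nonspecific binding with 10 μM diazepam. Single test concentration 10 μM, or 1 μM where insoluble; mean ± SEM of five determinations.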
# [2] = target: T1, GABA-A receptor; anion channel (Bos taurus) (UniProt P10063+P08220+P20237+P08219+P10064+P22300); assay: Relative binding to GABA-A receptor in the presence and absence of GABA (GABA shift), Ki(-GABA)/Ki(+GABA); format: protein-complex assay
# Summary of the method: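 Same [3H]flunitrazepam (0.2 nM, 0 °C, 90 min) binding with GABA-depleted washed bovine cortical membranes. IC50 from log-probit analysis of 6–8 concentrations in triplicate, measured with and without 10 μM GABA; Ki by Cheng–Prusoff (Kd 1.8 nM). Ratio = Ki without GABA / Ki with GABA; Ki means ± SEM of three determinations.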
# [3] = target: T1, GABA-A receptor; anion channel (Bos taurus); assay: In vitro inhibition of [3H]flunitrazepam binding to GABA-A benzodiazepine receptor of bovine cerebral cortical membranes at 1 uM; summary of the method: as §2
# [4] = target: T1, GABA-A receptor; anion channel (Bos taurus); assay: as §1; summary of the method: as §2
# [5] = target: T1, GABA-A receptor; anion channel (Bos taurus); assay: In vitro inhibition of specific binding of [3H]flunitrazepam to benzodiazepine receptor in bovine cerebral cortex membrane at a concentration of 10 uM.; format: cell membranes; summary of the method: as §2
# Mus musculus [6] = assay: In vivo ip dose to induce convulsions in mice treated with subconvulsant PTZ (40 mg/kg); format: functional
# Summary of the method: (§3)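 Groups of 10 mice given graded doses ip (0.1 mL) suspended in 1% carboxymethylcellulose vehicle, or vehicle alone; PTZ given 30 min later at 80 mg/kg (anticonvulsant test) or 40 mg/kg subconvulsant (proconvulsant test). Proconvulsant value: dose inducing convulsions in 50% of mice. Highest dose tested 250 mg/kg.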
# Mus musculus [7] = assay: Anticonvulsant activity in mice on ip dose before 80 mg/kg of PTZ (NE=no effect); format: functional, organism-based; set-up: dose 80 mg/kg; summary of the method: as §3
# Mus musculus [8] = assay: In vivo ip dose to antagonize Diazepam (2.5 mg/kg) anticonvulsant effect in mice treated with 80 mg/kg PTZ; format: functional; conditions: route intraperitoneal
# Summary of the method: (§4)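 Groups of 10 mice received diazepam 2.5 mg/kg ip, then 10 min later graded ip doses of compound or vehicle; PTZ 80 mg/kg given 15 min after compound. Value: dose antagonizing diazepam's anticonvulsant effect in 50% of mice. Highest dose tested 250 mg/kg.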
# Mus musculus [9] = assay: In vivo ip dose to induce convulsions in mice treated with subconvulsant PTZ (40 mg/kg) (NE=no effect); format: functional, organism-based; summary of the method: as §3
# Mus musculus [10] = assay: In vivo ip dose to antagonize Diazepam (2.5 mg/kg) anticonvulsant effect in mice treated with 80 mg/kg PTZ (NE=no effect); format: functional, organism-based; set-up: dose 80 mg/kg; summary of the method: as §4
Compound,pKi [1],Ratio [2],inhibition [5],other results
CN1C(=O)CN=C(c2ccccc2)c2cc(Cl)ccc21 [DIAZEPAM],8.00,1.7,–,–
O=C(NCCc1ccccc1)C(=O)c1c[nH]c2ccc([N+](=O)[O-])cc12,–,–,–,inhibition [3]: 39%
O=C(NCCc1ccc(O)c(O)c1)C(=O)c1c[nH]c2ccc(Cl)cc12,6.00,0.52,–,inhibition [4]: 90%
Cn1cc(C(=O)C(=O)NCCc2ccccc2)c2ccccc21,–,–,42%,–
Cn1cc(C(=O)C(=O)NCCc2ccc(O)c(O)c2)c2ccccc21,–,–,–,inhibition [4]: 17%
O=C(NCCc1ccc(O)c(O)c1)C(=O)c1c[nH]c2ccc(Br)cc12,5.92,0.7,–,inhibition [4]: 85%
COc1ccc(CCNC(=O)C(=O)c2c[nH]c3ccccc23)cc1OC,6.29,1.3,96%,–
COc1ccc(CCNC(=O)C(=O)c2c[nH]c3ccc([N+](=O)[O-])cc23)cc1,–,–,32%,–
O=C(NCCc1ccc(O)cc1)C(=O)c1c[nH]c2ccccc12,5.62,0.7,82%,–
COc1ccc(CCNC(=O)C(=O)c2c[nH]c3ccc(Cl)cc23)cc1OC,6.15,1.3,94%,–
CCOC(=O)c1ncn2c1CN(C)C(=O)c1cc(F)ccc1-2 [FLUMAZENIL],9.42,1,–,–
O=C(NCCc1ccc(O)cc1)C(=O)c1c[nH]c2ccc(Cl)cc12,5.66,0.8,83%,–
Cn1cc(C(=O)C(=O)NCCc2c[nH]c3ccccc23)c2ccccc21,–,–,39%,–
O=C(NCCc1ccccc1)C(=O)c1c[nH]c2ccc(Cl)cc12,–,–,25%,–
O=C(NCCc1ccc(O)c(O)c1)C(=O)c1c[nH]c2ccccc12,5.38,0.92,–,inhibition [4]: 68%
O=C(NCCc1ccc(O)c(O)c1)C(=O)c1c[nH]c2ccc([N+](=O)[O-])cc12,6.55,0.64,–,ED50 (Mus musculus [6]): 100 mg/kg; Activity (Mus musculus [7]): inactive; ED50 (Mus musculus [8]): 75 mg/kg; inhibition [4]: 100%
O=C(NCCc1c[nH]c2ccccc12)C(=O)c1c[nH]c2ccc(Br)cc12,–,–,62%,–

Compound,pKi [1],Ratio [2],inhibition [5],other results
COc1ccc(CCNC(=O)C(=O)c2c[nH]c3ccc([N+](=O)[O-])cc23)cc1OC,–,1,–,–
COc1ccc(CCNC(=O)C(=O)c2cn(C)c3ccccc23)cc1,–,–,67%,–
O=C(NCCc1c[nH]c2ccccc12)C(=O)c1c[nH]c2ccc([N+](=O)[O-])cc12,6.46,0.65,90%,–
COc1cccc(CCNC(=O)C(=O)c2c[nH]c3ccc([N+](=O)[O-])cc23)c1,–,–,25%,–
COc1cccc(CCNC(=O)C(=O)c2c[nH]c3ccccc23)c1,7.07,1.2,97%,–
O=C(NCCc1ccc(Cl)cc1)C(=O)c1c[nH]c2ccc(Cl)cc12,–,–,4%,–
O=C(NCCc1c[nH]c2ccccc12)C(=O)c1c[nH]c2ccc(Cl)cc12,–,–,70%,–
O=C(NCCc1ccc(O)cc1)C(=O)c1c[nH]c2ccc(Br)cc12,5.64,0.8,75%,–
O=C(NCCc1ccccc1)C(=O)c1c[nH]c2ccccc12,6.42,1.3,94%,ED50 (Mus musculus [9]): inactive; ED50 (Mus musculus [10]): inactive; Activity (Mus musculus [7]): inactive
COc1ccc(CCNC(=O)C(=O)c2c[nH]c3ccccc23)cc1,7.05,1.3,97%,ED50 (Mus musculus [9]): inactive; ED50 (Mus musculus [10]): inactive; Activity (Mus musculus [7]): inactive
Cn1cc(C(=O)C(=O)NCCc2ccc(Cl)cc2)c2ccccc21,–,–,–,inhibition [4]: 25%
O=C(NCCc1c[nH]c2ccccc12)C(=O)c1c[nH]c2ccccc12,5.82,1,83%,–
Cn1cc(C(=O)C(=O)NCCc2ccc(O)cc2)c2ccccc21,–,–,58%,–
O=C(NCCc1ccc(O)cc1)C(=O)c1c[nH]c2ccc([N+](=O)[O-])cc12,6.46,0.7,100%,ED50 (Mus musculus [6]): 75 mg/kg; Activity (Mus musculus [7]): inactive; ED50 (Mus musculus [8]): 50 mg/kg
O=C(NCCc1ccc(Cl)cc1)C(=O)c1c[nH]c2ccc([N+](=O)[O-])cc12,–,–,0%,–
O=C(NCCc1ccc(Cl)cc1)C(=O)c1c[nH]c2ccccc12,6.47,1.2,–,–
COc1ccc(CCNC(=O)C(=O)c2cn(C)c3ccccc23)cc1OC,–,–,51%,–
